Bioassay records from PubChem.
EP2 modulator: EP2 receptor modulators, cAMP readout, primary screen, cell-based, HTRF cAMP, PGE2 stimulation. Prostaglandin E2 receptor EP2 subtype (Homo sapiens), P43116. EP2-expressing cells, cAMP HTRF FRET, PGE2 co-stimulation. induction, % at 25 µM. 260,000 compounds, 0.83% hits. AID 940, 2007;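 active = compounds whose cAMP rise, as percent of the full-agonist control response, exceeds 60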;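 also: rat C6 glioma line stably carrying human EP2 under a CMV promoter; the protocol text gives 20 µM as final concentration; 100% = response of wells given 1 µM PGE2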
NPY1 pot ag: NPY-Y1 receptor potentiators or agonists, primary screen, cell-based; NPY-Y1 expressing cells, potentiator/agonist activation; activation, % at 3.6 µM; 220,000 compounds, 0.37% hits; in the data active = activation above about 33%, passing the limit was not always enough;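 also: cells stimulated with NPY at EC10 then isoproterenol at EC100; 0% = low agonist plus stimulus and 100% = saturating agonist plus stimulus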
EP2 antag: human EP2 receptor antagonists, primary screen, TR-FRET cAMP, C6 glioma cells | inhibition, % at 25 µM | 260,000 compounds, 0.52% hits | C6 glioma cells expressing human EP2; cells stimulated with saturating PGE2 | AID 1422, 2008 | Prostaglandin E2 receptor EP2 subtype (Homo sapiens), P43116;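 active = percent inhibition above 40 after rounding to a whole number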;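 also: rat C6 glioma host cells with rolipram phosphodiesterase inhibitor present; the protocol text gives 20 µM as final concentration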
NPY2 pot ag: NPY-Y2 potentiators or agonists, primary screen, cell-based; 220,000 compounds, 0.45% hits; activation, % at 3.6 µM; cells expressing NPY-Y2, potentiator/agonist read-out; AID 1359, 2008; in the data active = activation above about 27%;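 also: cells stimulated with NPY near EC25 plus isoproterenol at EC100; 0% = vehicle plus submaximal agonist and 100% = vehicle plus saturating agonist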
Target sequence (P49146 whole entry, looked up): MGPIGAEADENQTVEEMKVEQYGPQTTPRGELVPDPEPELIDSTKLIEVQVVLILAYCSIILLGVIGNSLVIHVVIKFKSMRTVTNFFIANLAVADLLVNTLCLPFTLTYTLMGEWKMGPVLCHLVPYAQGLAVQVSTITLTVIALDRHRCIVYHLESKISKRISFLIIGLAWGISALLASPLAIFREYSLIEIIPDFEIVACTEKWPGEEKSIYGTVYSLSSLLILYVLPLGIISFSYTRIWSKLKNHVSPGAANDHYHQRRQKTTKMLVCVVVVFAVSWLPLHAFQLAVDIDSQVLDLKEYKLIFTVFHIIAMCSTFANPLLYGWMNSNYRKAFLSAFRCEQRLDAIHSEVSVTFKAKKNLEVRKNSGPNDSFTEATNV
NPY Y1 blocker: NPY-Y1 receptor antagonists, primary screen, cell-based; AID 1040, 2008; inhibition, % at 3.6 µM; Neuropeptide Y receptor type 1 (Homo sapiens), P25929; 200,000 compounds, 1% hits; HEK293-CNG Y1 cells, membrane potential fluorescence; NPY at EC95, then isoproterenol;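 active = inhibition above the campaign mean inhibition of all tested compounds plus 3 SD, cut at about 20% in these data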;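 also: 0% = DMSO wells given NPY plus isoproterenol and 100% = isoproterenol alone without NPY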
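Assay system: HEK293 Y1/CNG channel cell line; Doses: single compound dose of 3.6 µM, 0.4% DMSO; Timing: dye 3 h, compound 60 min room temperature, stimulation 45 min; Technique: Membrane-potential fluorescent dye readout; Measure: % inhibition of NPY effect.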
NPY Y2 blocker: NPY-Y2 receptor antagonists, primary screen, cell-based; Neuropeptide Y receptor type 2 (Homo sapiens), P49146; NPY-Y2 expressing cells, antagonist mode; inhibition, % at 2.7 µM; 140,000 compounds, 0.99% hits; AID 793, 2007; in the data active = inhibition above about 17%;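 also: 0% = vehicle with agonist challenge and 100% = reference antagonist with challenge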
* = called active by the depositor; · = not tested or not shown; ! = repeats disagree. Sampled rows, rich in hits. Any-hit rate of the full collection: about 2.8%.

SMILES | EP2 modulator | NPY1 pot ag | EP2 antag | NPY2 pot ag | NPY Y1 blocker | NPY Y2 blocker
COCCNC(=O)Cn1cc(/C=C2/C(=O)NC(=O)N(c3ccc4ccccc4c3)C2=O)c2ccccc21 | -66 | · | 10 | · | · | ·
CSc1nc(Oc2ccc(Cl)cc2)c2sccc2n1 | 64* | 15 | 11 | 0 | 1 | 1
CC(=O)O/N=C1\C(=O)N(Cc2ccc(C)cc2)c2ccccc21 | 63* | 7 | 2 | -9 | 1 | ·
COc1ccccc1CCCNC(=O)c1cc(-c2cnn(C)c2)n[nH]1 | -100 | · | 4 | · | · | ·
NC(=O)c1ccc(N2CCCC2)c(NC(=O)c2ncoc2-c2cccs2)c1 | -52 | · | 13 | · | · | ·
Nc1nc(-c2ccc3ccccc3c2)cc(-c2cc(-c3ccc4ccccc4c3)nc(N)n2)n1 | 6 | · | 51* | · | · | ·
O=C(NC(=S)Nc1ccccc1O)c1ccc(-c2ccc(Cl)cc2)o1 | 2 | -12 | 15 | -16 | 8 | 8
N#Cc1c(Cl)nc(SCc2ccccc2)nc1-c1ccccc1 | 16 | -9 | 61* | -19 | 4 | 9
c1ccc(Oc2nc(-c3cccnc3)nc3ccccc23)cc1 | 87* | -25 | 7 | -40 | · | ·
CC(C)CN1CCN(Cc2cc(F)ccc2-n2cccn2)CC1CCO (centres undefined) | 4 | -11 | 2 | -3 | 22* | ·
O=C(Nc1ccccc1-c1nc2ccccc2s1)c1cccnc1Cl | 63* | -7 | 13 | -27 | -1 | 1
CCOC(=O)c1ccccc1NC(=O)CSc1nc2ccccc2o1 | 61* | 7 | 4 | 12 | 1 | 11
O=C(CN1CCCC1)Nc1ccccc1Sc1ccccc1 | 61* | -4 | 9 | -9 | 0 | ·
CO/N=C/C(=N\Nc1ccc(OC)cc1)C(=O)c1ccc(F)cc1 | 43 | 2 | 7 | -1 | 1 | ·
O=C(Nc1ccc2c(c1)OCO2)c1cc(-c2ccc(Cl)cc2Cl)on1 | 16 | · | 14 | · | · | ·
COc1ccc2c(c1)S/C(=C\C(=O)c1ccncc1)N2C | 2 | -11 | 5 | 3 | -7 | 2
Cn1c(Cc2cccs2)nnc1SCC(=O)N1CCCc2ccccc21 | 1 | 11 | 10 | -1 | 1 | 3
Cc1cc2c(cc(C(=O)N3CCC(C(=O)N4CCCC4)CC3)n2Cc2c(F)cccc2Cl)o1 | 14 | -2 | 12 | -13 | 26* | 21*
Cc1ccc2cc(CN(CCN3CCCC3)C(=O)Nc3ccc(F)cc3)c(=O)[nH]c2c1C | -18 | -55 | 15 | -29 | 26* | 5
CCc1nc2sc3c(c2c2nnc(SCC(=O)NCCc4ccccc4)n12)CCCC3 | 25 | · | 8 | · | · | ·
O=C1c2ccccc2-c2onc3ccc(NCc4ccco4)c1c23 | -26 | 53* | 32 | 53* | -6 | 6
CCOc1ccc(-c2cc(C(=O)Nc3ccc4c(c3)OCCO4)c3ccccc3n2)cc1 | -5 | -8 | 9 | -12 | 27* | 8
COC(=O)c1cc2sccc2n1Cc1nc(-c2cccc(Cl)c2)oc1C | 13 | 2 | 10 | -10 | 0 | 1
COc1ccc(C)cc1NC(=O)COC(=O)c1c(C)noc1C | 13 | -5 | 4 | 0 | 3 | 1
COc1ccccc1-n1c(=O)c(C#N)c(-c2ccc([N+](=O)[O-])cc2)c2cc(C(=O)c3ccccc3O)cnc21 | 21 | 73* | 5 | 49* | · | ·
SMILES | EP2 modulator | NPY1 pot ag | EP2 antag | NPY2 pot ag | NPY Y1 blocker | NPY Y2 blocker
CN(C)S(=O)(=O)c1ccc(S(=O)(=O)N(Cc2ccccc2Cl)CC2CCCO2)cc1 (centres undefined) | -18 | · | 5 | · | · | ·
COC(=O)c1cc(NC(=O)CC2SC(=Nc3ccccc3)N(CCc3c[nH]c4ccccc34)C2=O)cc(C(=O)OC)c1 (centres undefined) | -10 | 47* | 11 | 35* | -8 | -4
O=C(O)CCC(=O)N1CCN(c2nc(-c3ccccc3Cl)c3cc(Br)ccc3n2)CC1 | 33 | -30 | 18 | -13 | 8 | 5
COC(=O)/C=C1/C(=O)N(C(C)=O)c2ccccc21 | -51 | · | 71* | · | · | ·
Cc1ccc[n+](CC(=O)OC2CC(C)CCC2C(C)C)c1 (centres undefined) | 36 | · | 11 | · | · | ·
O=C(Nc1cccc(C(=O)N2CCOCC2)c1)C1OCOc2ccccc21 (centres undefined) | -12 | · | 6 | · | · | ·
CCCN1CCCc2ccccc21 | 13 | 3 | 12 | 16 | 3 | 2
c1ccc(-c2cc(-c3nnc(-c4ccncc4)o3)c3ccccc3n2)cc1 | 80* | · | 8 | · | · | ·
Nc1nc(CN2CCCCCC2)nc(Nc2ccccc2)n1 | 1 | -12 | 3 | -2 | -1 | -3
CSc1ccccc1-c1n[nH]c(=S)o1 | 38 | -25 | 46* | -9 | -2 | ·
COc1cc(/C=C/c2nc3ccc([N+](=O)[O-])cc3s2)ccc1OCC(=O)O | 85* | -3 | 11 | -11 | · | ·
CN(C)C=Nc1ncc2c3ccccc3n(Cc3ccccc3)c2c1C#N | 43 | -23 | 6 | 0 | 2 | 4
CCC(C)(C)n1nnnc1C(c1ccc2ncccc2c1)N1CCN(c2cccc(C)c2C)CC1 (centres undefined) | 40 | · | 12 | · | · | ·
Cc1cccc(C(=O)O/N=C2\CCSc3ccc(C)cc32)c1 | -14 | -16 | 6 | 1 | 8 | 7
Fc1ccccc1Nc1ncnc2sc3c(c12)CCC3 | 22 | · | 11 | · | · | ·
CC(Sc1nc(-c2ccccc2)cc(C(F)(F)F)n1)C(=O)N1CCCCCC1 (centres undefined) | -48 | · | 5 | · | · | ·
CCC1=C(C[C@H]2NCCc3ccccc32)C[C@H]2c3cc(OC)c(OC)cc3CCN2C1 | 22 | · | 53* | · | · | ·
O=C1Nc2ccccc2C1=Nc1ccc(S(=O)(=O)Nc2nccs2)cc1 | -19 | 9 | 46*! | -10 | · | ·
COc1ccccc1NC(=O)CSc1nc(C2CCCCC2)nc2ccccc12 | 79* | · | 6 | · | · | ·
Cc1cc(C)n(Cc2ccc(Cl)cc2Cl)c(=O)c1S(=O)(=O)c1ccccc1 | 62* | -33 | 10 | 5 | 14 | 9
N#CC1=C(N)Oc2n[nH]c(-c3cccs3)c2C1c1cccs1 (centres undefined) | -20 | 28 | 52* | 6 | 5 | 2
COc1ccc(CC(=O)N2CCN(c3ccc(C4=NNC(=O)CC4C)cc3)CC2)cc1 (centres undefined) | 38 | -79 | · | -23 | 79* | 83*
CC1CCCN(c2ccc(NS(=O)(=O)c3ccc4[nH]c(=O)[nH]c(=O)c4c3)cc2)C1 (centres undefined) | -36 | · | -1 | · | · | ·
O=C(CSc1nnc(-c2ccc(O)cc2)n1CC1CCCO1)OC1CCCCC1 (centres undefined) | -4 | · | 22 | · | · | ·
C=CCc1cc(CN2CCC(C(=O)c3cccnc3)CC2)cc(OC)c1OC | 72* | · | 8 | · | · | ·
COc1ccc(/C=C/c2c(-c3cccc(C)c3)oc3ccc(N4CCOCC4)cc23)cc1 | · | · | 40* | · | · | ·
